Source: ChEMBL document CHEMBL1124186, “Synthesis and evaluation of tylosin-related macrolides modified at the aldehyde function: a new series of orally effective antibiotics” (1988)
In brackets after ≈: the same amount, converted by molar mass.

Experiments:
Haemophilus influenzae [1] = experiment: In vitro antimicrobial activity against aerobic bacteria Haemophilus influenzae MX366,; assay type: functional
Haemophilus influenzae [2] = experiment: In vitro antimicrobial activity against Haemophilus influenzae.; assay type: functional
Staphylococcus aureus [3] = experiment: In vitro antimicrobial activity against Staphylococcus aureus X1; assay type: functional
Staphylococcus aureus [4] = experiment: In vitro antimicrobial activity against aerobic bacteria Staphylococcus aureus 513E; assay type: functional
[5] = In vitro antimicrobial activity against anaerobic bacteria peptostreptococcus intermedius 1264; assay type: functional
Streptococcus viridans = experiment: In vitro antimicrobial activity against aerobic bacteria Streptococcus viridans 9943; assay type: functional
Staphylococcus aureus [6] = experiment: In vivo activity against experimental infections in mice Staphylococcus aureus X1 when administered sc; assay type: functional
Cutibacterium acnes = experiment: In vitro antimicrobial activity against anaerobic bacteria propionibacterium acnes 79; assay type: functional
[7] = test system: Peptostreptococcus anaerobius; experiment: In vitro antimicrobial activity against anaerobic bacteria eubacterium peptostreptococcus anaerobius 1428,; assay type: functional
Streptococcus pyogenes [8] = experiment: In vivo effective dose against experimental infections in rodent caused by Streptococcus pyogenes C203 when administered orally; assay type: functional; settings: po
Rattus norvegicus [9] = experiment: Peripheral plasma levels in rats after oral administration of 100 mg/kg dose for 0.5 hr; assay type: functional, organism-based; design: dose 100 mg/kg
In short: (§1)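 Rats received 100 mg/kg orally and were sampled for peripheral plasma. Concentrations were measured by Micrococcus luteus agar-diffusion microbiological assay in Antibiotic Medium 1, with zone sizes converted using the standard curve for the appropriate compound. Each value is the average of three rats per time point.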

Staphylococcus aureus [10] = experiment: In vivo activity against experimental infections in mice Staphylococcus aureus X1 when administered orally; assay type: functional; settings: po
Streptococcus pneumoniae [11] = experiment: In vivo activity against experimental infections in mice Streptococcus pneumoniae park when administered orally; assay type: functional; settings: po
Anaerococcus prevotii = experiment: In vitro antimicrobial activity against anaerobic bacteria peptococcus prevoti 1281; assay type: functional
Rattus norvegicus [12] = experiment: Peripheral plasma levels in rats after oral administration of 100 mg/kg dose for 2 hr; assay type: functional, organism-based; design: dose 100 mg/kg; in short: as §1
Enterococcus faecium = experiment: In vitro antimicrobial activity against Streptococcus faecium X66; assay type: functional, streptococcus fae-cium
Streptococcus [13] = experiment: In vitro antimicrobial activity against aerobic bacteria Streptococcus B 14; assay type: functional
[14] = test system: Prevotella melaninogenica; experiment: In vitro antimicrobial activity against anaerobic bacteria bacteroides melaninogenicus 1856,; assay type: functional
Streptococcus [15] = experiment: In vitro antimicrobial activity against aerobic bacteria Streptococcus D 8043; assay type: functional
Staphylococcus aureus [16] = experiment: In vitro antimicrobial activity against aerobic bacteria Staphylococcus aureus V41; assay type: functional
Clostridium perfringens = experiment: In vitro antimicrobial activity against anaerobic bacteria clostridium perfringens 81,; assay type: functional
Rattus norvegicus [17] = experiment: Peripheral plasma levels in rats after oral administration of 100 mg/kg dose for 0.25 hr; assay type: functional, organism-based; design: dose 100 mg/kg; in short: as §1
Mus musculus [18] = experiment: Peripheral plasma levels in mice after oral administration of 50 mg/kg dose for 0.5 hr; assay type: functional, organism-based; design: dose 50 mg/kg
In short: (§2)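 Mice were given the compound orally and sampled for peripheral plasma at each time point. Plasma was assayed microbiologically against Micrococcus luteus seeded in Antibiotic Medium 1. Inhibition zone sizes were read, and concentrations were calculated from each compound's own standard curve. Each value is the mean of five mice per time point.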

Mus musculus [19] = experiment: Peripheral plasma levels in mice after oral administration of 50 mg/kg dose for 2 hr; assay type: functional, organism-based; design: dose 50 mg/kg; in short: as §2
[20] = test system: Haemophilus parainfluenzae; experiment: In vitro antimicrobial activity against aerobic bacteria Haemophilus parainfluenzae 9796; assay type: functional
Mus musculus [21] = experiment: Peripheral plasma levels in mice after oral administration of 100 mg/kg dose for 1 hr; assay type: functional, organism-based; design: dose 100 mg/kg; in short: as §2
[22] = test system: Bacteroides thetaiotaomicron; experiment: In vitro antimicrobial activity against anaerobic bacteria bacteroides thetaiotaomicron 1438; assay type: functional
Eikenella corrodens = experiment: In vitro antimicrobial activity against anaerobic bacteria bacteroides corrodens 1874; assay type: functional
Fusobacterium = experiment: In vitro antimicrobial activity against anaerobic bacteria fusobacterium symbiosum 1470; assay type: functional
Streptococcus [23] = experiment: In vitro antimicrobial activity against aerobic bacteria Streptococcus B 8; assay type: functional
Streptococcus [24] = experiment: In vitro antimicrobial activity against aerobic bacteria Streptococcus D 2041; assay type: functional
Streptococcus pyogenes [25] = experiment: In vivo effective dose against experimental infections in rodent caused by Streptococcus pyogenes C203 when administered sc; assay type: functional
[26] = test system: Peptoniphilus asaccharolyticus; experiment: In vitro antimicrobial activity against anaerobic bacteria peptococcus asaccharolyticus 1302; assay type: functional
Mus musculus [27] = experiment: Peripheral plasma levels in mice after oral administration of 50 mg/kg dose for 1 hr; assay type: functional, organism-based; design: dose 50 mg/kg; in short: as §2
Streptococcus [28] = experiment: In vitro antimicrobial activity against aerobic bacteria Streptococcus C 24; assay type: functional
Streptococcus [29] = experiment: In vitro antimicrobial activity against aerobic bacteria Streptococcus G Kruder; assay type: functional; settings: Streptococcus; read-out: MIC
Mus musculus [30] = experiment: Peripheral plasma levels in mice after oral administration of 100 mg/kg dose for 4 hr; assay type: functional, organism-based; design: dose 100 mg/kg; in short: as §2
[31] = test system: Fusobacterium necrophorum; experiment: In vitro antimicrobial activity against anaerobic bacteria usobacterium necrophorum 6054A; assay type: functional
[32] = test system: Staphylococcus epidermidis; experiment: In vitro antimicrobial activity against Staphylococcus epidermidis EPI1; assay type: functional
Streptococcus pyogenes [33] = experiment: In vitro antimicrobial activity against Streptococcus pyogenes C203; assay type: functional
Rattus norvegicus [34] = experiment: Peripheral plasma levels in rats after oral administration of 100 mg/kg dose for 4 hr; assay type: functional, organism-based; design: dose 100 mg/kg; in short: as §1
[35] = test system: Prevotella melaninogenica; experiment: In vitro antimicrobial activity against anaerobic bacteria bacteroides melaninogenicus 2736; assay type: functional
Collinsella aerofaciens = experiment: In vitro antimicrobial activity against anaerobic bacteria eubacterium aerofaciens 1235; assay type: functional
[36] = test system: Staphylococcus epidermidis; experiment: In vitro antimicrobial activity against aerobic bacteria Streptococcus epi 270; assay type: functional
Clostridium septicum = experiment: In vitro antimicrobial activity against anaerobic bacteria clostridium septicum 1128; assay type: functional
Mus musculus [37] = experiment: Peripheral plasma levels in mice after oral administration of 100 mg/kg dose for 2 hr; assay type: functional, organism-based; design: dose 100 mg/kg; in short: as §2
Staphylococcus aureus [38] = experiment: In vitro antimicrobial activity against aerobic bacteria Staphylococcus aureus V140,; assay type: functional
Haemophilus influenzae [39] = experiment: In vitro antimicrobial activity against aerobic bacteria Haemophilus influenzae 76; assay type: functional
Chlamydia trachomatis = experiment: In vitro antimicrobial activity against chlamydia trachomatis.; assay type: functional
[40] = test system: Staphylococcus epidermidis; experiment: In vitro antimicrobial activity against aerobic bacteria Streptococcus epi 222; assay type: functional
Streptococcus [41] = experiment: In vitro antimicrobial activity against aerobic bacteria Streptococcus D 9960; assay type: functional
Haemophilus influenzae [42] = experiment: In vitro antimicrobial activity against aerobic bacteria Haemophilus influenzae 465; assay type: functional
Streptococcus pneumoniae [43] = experiment: In vivo activity against experimental infections in mice Streptococcus pneumoniae park when administered sc; assay type: functional
Phocaeicola vulgatus = experiment: In vitro antimicrobial activity against anaerobic bacteria bacteroides vulgatus 1211; assay type: functional
Bacteroides fragilis [44] = experiment: In vitro antimicrobial activity against anaerobic bacteria bacteroides fragilis 1936B,; assay type: functional
Bacteroides fragilis [45] = experiment: In vitro antimicrobial activity against anaerobic bacteria bacteroides fragilis 1877; assay type: functional
Staphylococcus aureus [46] = experiment: In vitro antimicrobial activity against aerobic bacteria Staphylococcus aureus V135; assay type: functional
Staphylococcus aureus [47] = experiment: In vitro antimicrobial activity against aerobic bacteria Staphylococcus aureus X400; assay type: functional
Mus musculus [48] = experiment: Peripheral plasma levels in mice after oral administration of 50 mg/kg dose for 4 hr; assay type: functional, organism-based; design: dose 50 mg/kg; in short: as §2
Streptococcus [49] = experiment: In vitro antimicrobial activity against aerobic bacteria Streptococcus B 5; assay type: functional
Mus musculus [50] = experiment: Peripheral plasma levels in mice after oral administration of 50 mg/kg dose for 0.25 hr; assay type: functional, organism-based; design: dose 50 mg/kg; in short: as §2
Streptococcus pneumoniae [51] = experiment: In vitro antimicrobial activity against aerobic bacteria Streptococcus pneumoniae B1-438; assay type: functional, streptococcus pneum
Rattus norvegicus [52] = experiment: Peripheral plasma levels in rats after oral administration of 100 mg/kg dose for 1 hr; assay type: functional, organism-based; design: dose 100 mg/kg; in short: as §1
Streptococcus pneumoniae [53] = experiment: In vitro antimicrobial activity against Streptococcus pneumoniae; assay type: functional
Streptococcus sanguinis = experiment: In vitro antimicrobial activity against aerobic bacteria Streptococcus sanguis MX132; assay type: functional
Clostridioides difficile = experiment: In vitro antimicrobial activity against anaerobic bacteria Clostridium difficile 2994; assay type: functional
Bacteroides fragilis [54] = experiment: In vitro antimicrobial activity against anaerobic bacteria bacteroides fragilis 111; assay type: functional
Mus musculus [55] = experiment: Peripheral plasma levels in mice after oral administration of 100 mg/kg dose for 0.5 hr; assay type: functional, organism-based; design: dose 100 mg/kg; in short: as §2
Mus musculus [56] = experiment: Peripheral plasma levels in mice after oral administration of 100 mg/kg dose for 0.25 hr; assay type: functional, organism-based; design: dose 100 mg/kg; in short: as §2

## CC[C@H]1OC(=O)C[C@@H](O)[C@H](C)[C@@H](O[C@@H]2O[C@H](C)[C@@H](O)[C@H](N(C)C)[C@H]2O)[C@@H](CCOc2ccccc2)C[C@@H](C)C(=O)/C=C/C(C)=C/[C@@H]1CO[C@@H]1O[C@H](C)[C@@H](O)[C@@H](OC)[C@H]1OC
Haemophilus influenzae [1]
  MIC: 16 µg/mL (≈ 18.8 µM)
Haemophilus influenzae [2]
  MIC: 32 µg/mL (≈ 37.6 µM)
Staphylococcus aureus [3]
  MIC: 0.25 µg/mL (≈ 0.294 µM)
Staphylococcus aureus [4]
  MIC: 0.25 µg/mL (≈ 0.294 µM)
[5]
  MIC: 2 µg/mL (≈ 2.35 µM)
Streptococcus viridans
  MIC: > 128 µg/mL
Staphylococcus aureus [6]
  ED50: 4.2 mg/kg
Cutibacterium acnes
  MIC: 8 µg/mL (≈ 9.41 µM)
[7]
  MIC: < 0.5 µg/mL
Streptococcus pyogenes [8]
  ED50: 9 mg/kg
Rattus norvegicus [9]
  Concentration: 3.9 µg/mL
Staphylococcus aureus [10]
  ED50: 17 mg/kg
Streptococcus pneumoniae [11]
  ED50: > 50 mg/kg
Anaerococcus prevotii
  MIC: 1 µg/mL (≈ 1.18 µM)
Rattus norvegicus [12]
  Concentration: 4.8 µg/mL
Enterococcus faecium
  MIC: 8 µg/mL (≈ 9.41 µM)
Streptococcus [13]
  MIC: 16 µg/mL (≈ 18.8 µM)
[14]
  MIC: 1 µg/mL (≈ 1.18 µM)
Streptococcus [15]
  MIC: 2 µg/mL (≈ 2.35 µM)
Staphylococcus aureus [16]
  MIC: 0.25 µg/mL (≈ 0.294 µM)
Clostridium perfringens
  MIC: < 0.5 µg/mL
Rattus norvegicus [17]
  Concentration: 2.6 µg/mL
Mus musculus [18]
  Concentration: 2.7 µg/mL
Mus musculus [19]
  Concentration: 1.2 µg/mL
[20]
  MIC: 32 µg/mL (≈ 37.6 µM)
Mus musculus [21]
  Concentration: 13.1 µg/mL
[22]
  MIC: 2 µg/mL (≈ 2.35 µM)
Eikenella corrodens
  MIC: 1 µg/mL (≈ 1.18 µM)
Fusobacterium
  MIC: 1 µg/mL (≈ 1.18 µM)
Streptococcus [23]
  MIC: 8 µg/mL (≈ 9.41 µM)
Streptococcus [24]
  MIC: 8 µg/mL (≈ 9.41 µM)
Streptococcus pyogenes [25]
  ED50: 5 mg/kg
[26]
  MIC: 1 µg/mL (≈ 1.18 µM)
Mus musculus [27]
  Concentration: 2.4 µg/mL
Streptococcus [28]
  MIC: 0.25 µg/mL (≈ 0.294 µM)
Streptococcus [29]
  MIC: 32 µg/mL (≈ 37.6 µM)
Mus musculus [30]
  Concentration: 1.2 µg/mL
[31]
  MIC: 8 µg/mL (≈ 9.41 µM)
[32]
  MIC: 0.25 µg/mL (≈ 0.294 µM)
Streptococcus pyogenes [33]
  MIC: 0.12 µg/mL (≈ 0.141 µM)
Rattus norvegicus [34]
  Concentration: 5.6 µg/mL
[35]
  MIC: 1 µg/mL (≈ 1.18 µM)
Collinsella aerofaciens
  MIC: 2 µg/mL (≈ 2.35 µM)
[36]
  MIC: > 128 µg/mL
Clostridium septicum
  MIC: < 0.5 µg/mL
Mus musculus [37]
  Concentration: 6.5 µg/mL
Staphylococcus aureus [38]
  MIC: 0.25 µg/mL (≈ 0.294 µM)
Haemophilus influenzae [39]
  MIC: 16 µg/mL (≈ 18.8 µM)
Chlamydia trachomatis
  MIC: 0.25 µg/mL (≈ 0.294 µM)
[40]
  MIC: 0.12 µg/mL (≈ 0.141 µM)
Streptococcus [41]
  MIC: 8 µg/mL (≈ 9.41 µM)
Haemophilus influenzae [42]
  MIC: 16 µg/mL (≈ 18.8 µM)
Streptococcus pneumoniae [43]
  ED50: > 20 mg/kg
Phocaeicola vulgatus
  MIC: 1 µg/mL (≈ 1.18 µM)
Bacteroides fragilis [44]
  MIC: 1 µg/mL (≈ 1.18 µM)
Bacteroides fragilis [45]
  MIC: 1 µg/mL (≈ 1.18 µM)
Staphylococcus aureus [46]
  MIC: 0.25 µg/mL (≈ 0.294 µM)
Staphylococcus aureus [47]
  MIC: 0.25 µg/mL (≈ 0.294 µM)
Mus musculus [48]
  Concentration: 0.2 µg/mL
Streptococcus [49]
  MIC: 4 µg/mL (≈ 4.71 µM)
Mus musculus [50]
  Concentration: 3.2 µg/mL
Streptococcus pneumoniae [51]
  MIC: > 128 µg/mL
Rattus norvegicus [52]
  Concentration: 3.4 µg/mL
Streptococcus pneumoniae [53]
  MIC: 1 µg/mL (≈ 1.18 µM)
Streptococcus sanguinis
  MIC: 1 µg/mL (≈ 1.18 µM)
Clostridioides difficile
  MIC: < 0.5 µg/mL
Bacteroides fragilis [54]
  MIC: 1 µg/mL (≈ 1.18 µM)
Mus musculus [55]
  Concentration: 11.5 µg/mL
Mus musculus [56]
  Concentration: 8.9 µg/mL
